# Assay results published in ChEMBL document CHEMBL1124606, “Benzo- and pyrido-1,4-oxazepin-5-ones and -thiones: synthesis and structure-activity relationships of a new series of H1 antihistamines” (1989).
# Columns and labels:
# [1] = target: Histamine H1 receptor (Cavia porcellus) (UniProt P31389); assay: Histamine induced lethality, at 60-min pretreatment time of 0.1 mg/kg p.o. in guinea pigs.; assay type: functional, organism-based; design: dose 0.1 mg/kg; conditions: at 0.1 mg/kg
# Cavia porcellus [2] = species on record: Cavia porcellus; assay: Effective dose that protects guinea pigs against histamine induced lethality, at 1 hour pretreatment time; assay type: functional
# Summary of the method: (§1)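 Survival at 24 h after challenge was scored as protection. Groups of 5–10 animals per treatment; ED50 was calculated by the Litchfield–Wilcoxon method or by computer probit analysis.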
# Cavia porcellus [3] = species on record: Cavia porcellus; assay: Effective dose that protects guinea pigs against histamine induced lethality at 6 hours pretreatment time; assay type: functional; summary of the method: as §1
# Cavia porcellus [4] = assay: Histamine induced lethality, at 30-min pretreatment time when 1 mg/kg compound was administered intra peritoneally in guinea pigs; assay type: functional
# [5] = target: Histamine H1 receptor (Cavia porcellus) (UniProt P31389); assay: Histamine induced lethality, at 30-min pretreatment time of 3 mg/kg i.p. in guinea pigs.; assay type: functional, organism-based; design: dose 3 mg/kg; conditions: at 3 mg/kg
# Cavia porcellus [6] = assay: Histamine induced lethality, at 60-min pretreatment time when 3 mg/kg compound was administered perorally in guinea pigs; assay type: functional; conditions: route oral
# Cavia porcellus [7] = assay: Histamine induced lethality, at 60-min pretreatment time when 30 mg/kg compound was administered perorally in guinea pigs; assay type: functional; conditions: route oral
# Cavia porcellus [8] = assay: Histamine induced lethality, at 30-min pretreatment time when 30 mg/kg compound was administered intra peritoneally in guinea pigs; assay type: functional
# Cavia porcellus [9] = assay: Histamine induced lethality, at 60-min pretreatment time when 1 mg/kg compound was administered perorally in guinea pigs; assay type: functional; conditions: route oral
# Cavia porcellus [10] = assay: Histamine induced lethality, at 60-min pretreatment time when 0.3 mg/kg compound was administered perorally in guinea pigs; assay type: functional; conditions: route oral
# Felis catus [11] = assay: The compound dose required for 50% block of H1 histamine activity, when administarted intra venously in cats; assay type: functional
# Summary of the method: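 Cats given test compound iv (0.001-20 mg/kg), with blood pressure recorded continuously. Histamine 0.5 μg/kg iv was given to induce hypotension, before and 5, 10 and 20 min after each dose. The antihistaminic dose was the one inhibiting the histamine response by >50%. Values are mean ± SD over the number of experiments per compound.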
# Felis catus [12] = assay: The compound dose required to elicit marked cortical slowing and spindling, when administarted intra venously in cats; assay type: functional
# Summary of the method: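 Cats given test compound iv (0.001-20 mg/kg), with spontaneous EEG inspected after each dose for cortical slowing, synchrony and spindle-type activity. The sedative dose was the one producing marked slowing and spindling (synchrony). Values are mean ± SD over the number of experiments per compound.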
# Cavia porcellus [13] = assay: Histamine induced lethality, at 30-min pretreatment time when 30 mg/kg compound was administered intra peritoneallyn guinea pigs; assay type: functional
# Cavia porcellus [14] = assay: Histamine induced lethality, at 30-min pretreatment time when 3 mg/kg compound was administered intra peritoneally in guinea pigs; assay type: functional
# Cavia porcellus [15] = assay: Histamine induced lethality, at 30-min pretreatment time when 0.3 mg/kg compound was administered intra peritoneally in guinea pigs; assay type: functional
# Cavia porcellus [16] = assay: Histamine induced lethality, at 60-min pretreatment time when 0.1 mg/kg compound was administered perorally in guinea pigs; assay type: functional; conditions: route oral
# Cavia porcellus [17] = assay: Histamine induced lethality, at 30-min pretreatment time when 1 mg/kg compound was administered perorally in guinea pigs; assay type: functional; conditions: route oral
# Sequence of Histamine H1 receptor (Cavia porcellus) (P31389 whole entry): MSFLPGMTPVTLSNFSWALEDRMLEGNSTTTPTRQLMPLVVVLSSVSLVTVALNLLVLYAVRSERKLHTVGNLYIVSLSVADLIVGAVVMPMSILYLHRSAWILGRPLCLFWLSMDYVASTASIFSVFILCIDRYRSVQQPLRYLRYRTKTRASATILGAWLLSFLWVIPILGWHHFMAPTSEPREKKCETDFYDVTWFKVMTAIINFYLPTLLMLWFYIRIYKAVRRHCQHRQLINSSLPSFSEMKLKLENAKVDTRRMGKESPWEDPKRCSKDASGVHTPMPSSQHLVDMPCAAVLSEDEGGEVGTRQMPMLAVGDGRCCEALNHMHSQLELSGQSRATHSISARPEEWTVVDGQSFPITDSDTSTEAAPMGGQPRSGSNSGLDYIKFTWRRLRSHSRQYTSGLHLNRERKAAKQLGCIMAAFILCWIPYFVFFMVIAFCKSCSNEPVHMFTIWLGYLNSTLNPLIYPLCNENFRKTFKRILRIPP
SMILES,Survival [1] [%],ED50 (Cavia porcellus [2]) [mg/kg],ED50 (Cavia porcellus [3]) [mg/kg],survival at 3 mg/kg (Cavia porcellus [6]) [%],survival at 30 mg/kg (Cavia porcellus [7]) [%],Dose (Felis catus [12]) [mg/kg],further results
CN(C)CCC1CN(C)C(=S)c2cc(Br)cnc2O1 (stereo not drawn),100,0.05,2,–,–,–,–
CN(C)CCC1CN(C)C(=O)c2cc3ccccc3nc2O1 (stereo not drawn),–,–,–,–,–,–,survival at 1 mg/kg (Cavia porcellus [4]): 0%; Survival [5]: 100%
CN(C)CCC1CN(C)C(=S)c2cc(C(F)(F)F)ccc2O1 (stereo not drawn),–,–,–,33,100,–,–
CN(C)CCC1CN(C)C(=S)c2cnccc2O1 (stereo not drawn),–,–,–,–,–,–,survival at 1 mg/kg (Cavia porcellus [4]): 0%; Survival [5]: 100%; survival at 30 mg/kg (Cavia porcellus [8]): 100%
CN1CC(CCN)Oc2ncccc2C1=S (stereo not drawn),–,–,–,–,0,–,–
COc1ccc(CCN(C)CCC2CN(C)C(=S)c3cccnc3O2)cc1 (stereo not drawn),–,–,–,33,100,–,–
CN1CC(CCN2CCC2)Oc2ncc(Br)cc2C1=S (stereo not drawn),60,0.09,0.1,100,–,–,survival at 1 mg/kg (Cavia porcellus [9]): 60%
Cc1ccc2c(n1)OC(CCN(C)C)CN(C)C2=S (stereo not drawn),80,0.06,> 2,–,–,–,survival at 0.3 mg/kg (Cavia porcellus [10]): 100%
CCOC(=O)N1CCC(=C2c3ccc(Cl)cc3CCc3cccnc32)CC1 [LORATADINE],–,–,–,–,–,20,Dose (Felis catus [11]): 0.43 mg/kg
CN1CC(CCN2CCC2)Oc2ncccc2C1=O (stereo not drawn),67,0.13,6,–,–,>20,survival at 0.3 mg/kg (Cavia porcellus [10]): 100%; Dose (Felis catus [11]): 0.6 mg/kg
CN1CC(CCN2CCC2)Oc2ncc(Cl)cc2C1=O (stereo not drawn),100,0.04,0.8,–,–,>20,Dose (Felis catus [11]): 0.06 mg/kg
CN(C)CCC1CN(C)C(=S)c2cc(Cl)cnc2O1 (stereo not drawn),100,0.04,0.6,–,–,>20,Dose (Felis catus [11]): 0.5 mg/kg
CN(C)CCC1CN(C)C(=O)c2cccnc2S1 (stereo not drawn),–,–,–,–,–,–,Survival [5]: 0%; survival at 30 mg/kg (Cavia porcellus [13]): 67%
CN(C)CCC1CN(C)C(=S)c2cccnc2S1 (stereo not drawn),–,–,–,–,–,–,survival at 3 mg/kg (Cavia porcellus [14]): 0%; survival at 30 mg/kg (Cavia porcellus [8]): 100%
CN1CC(CCN2CCC2)Oc2ncc(Cl)cc2C1=S (stereo not drawn),100,0.02,0.02,–,–,>20,Dose (Felis catus [11]): 0.005 mg/kg
CN1CC(CCN2CCCC2)Oc2ncccc2C1=S (stereo not drawn),–,–,–,80,67,–,–
COc1ccc(CCN2CCC(Nc3nc4ccccc4n3Cc3ccc(F)cc3)CC2)cc1 [ASTEMIZOLE],–,–,–,–,–,8,Dose (Felis catus [11]): 0.43 mg/kg
CN(C)CCC1CN(C)C(=S)c2cc3ccccc3nc2O1 (stereo not drawn),67,0.1,2.9,–,–,–,survival at 0.3 mg/kg (Cavia porcellus [10]): 100%

SMILES,Survival [1] [%],ED50 (Cavia porcellus [2]) [mg/kg],ED50 (Cavia porcellus [3]) [mg/kg],survival at 3 mg/kg (Cavia porcellus [6]) [%],survival at 30 mg/kg (Cavia porcellus [7]) [%],Dose (Felis catus [12]) [mg/kg],further results
CN(C)CCC1(C)CN(C)C(=S)c2cccnc2O1 (stereo not drawn),40,0.12,6,–,–,–,survival at 0.3 mg/kg (Cavia porcellus [10]): 67%; survival at 1 mg/kg (Cavia porcellus [9]): 100%
CN1CC(CCN2CCC2)Oc2ccc(C(F)(F)F)cc2C1=S (stereo not drawn),–,–,–,33,100,–,–
CN(C)CCC(c1ccc(Br)cc1)c1ccccn1 (stereo not drawn) [BROMPHENIRAMINE],40,0.08,2.5,–,–,1.7,survival at 0.3 mg/kg (Cavia porcellus [10]): 100%; Dose (Felis catus [11]): 1.3 mg/kg
CN(C)CCC1CN(C)C(=S)c2cc3ccccc3cc2O1 (stereo not drawn),–,–,–,–,–,>20,Dose (Felis catus [11]): 0.5 mg/kg; survival at 0.3 mg/kg (Cavia porcellus [15]): 100%; Survival [5]: 67%; survival at 30 mg/kg (Cavia porcellus [8]): 100%
CN(C)CCC1CN(C)C(=S)c2cccnc2O1 (stereo not drawn) [ROCASTINE],50,0.12,6,–,–,>20,survival at 0.3 mg/kg (Cavia porcellus [10]): 100%; Dose (Felis catus [11]): 0.5 mg/kg
CN(C)CCC1CN(C)C(=S)c2cc(Br)ccc2O1 (stereo not drawn),–,–,–,67,100,–,survival at 1 mg/kg (Cavia porcellus [9]): 0%
CN1CC(CCN2CCC2)Oc2ncccc2C1=S (stereo not drawn),100,0.04,1,–,–,–,–
CNCCC1CN(C)C(=S)c2cccnc2O1 (stereo not drawn),–,–,–,0,100,>20,–
CN(C)CCC1CN(C)C(=O)c2cnccc2O1 (stereo not drawn),–,–,–,–,–,–,survival at 1 mg/kg (Cavia porcellus [4]): 33%; Survival [5]: 67%; survival at 30 mg/kg (Cavia porcellus [8]): 100%
COc1ccc2c(c1)C(=S)N(C)CC(CCN(C)C)O2 (stereo not drawn),–,–,–,0,100,–,–
CN(C)CCC1CN(C)C(=S)c2cc(Cl)ccc2O1 (stereo not drawn),–,–,–,100,–,10,survival at 1 mg/kg (Cavia porcellus [9]): 33%
CN(C)CCC1CN(C)C(=S)c2ccc3ccccc3c2O1 (stereo not drawn),–,–,–,–,–,–,survival at 3 mg/kg (Cavia porcellus [14]): 33%; survival at 30 mg/kg (Cavia porcellus [8]): 100%
CN(C)CCC1CN(C)C(=S)c2ccc(Cl)cc2O1 (stereo not drawn),–,–,–,100,100,–,survival at 0.3 mg/kg (Cavia porcellus [10]): 0%; survival at 1 mg/kg (Cavia porcellus [9]): 0%
CCN(C)CCC1CN(C)C(=S)c2cccnc2O1 (stereo not drawn),–,–,–,60,100,–,survival at 1 mg/kg (Cavia porcellus [9]): 0%
CN(C)CCC1CN(C)C(=S)c2ccccc2O1 (stereo not drawn),–,–,–,0,100,>20,survival at 0.1 mg/kg (Cavia porcellus [16]): 100%; survival at 1 mg/kg (Cavia porcellus [9]): 0%; survival at 1 mg/kg (Cavia porcellus [17]): 50%
CN(C)CCOC(c1ccccc1)c1ccccc1 [DIPHENHYDRAMINE],–,2.8,38,67,–,0.6,survival at 1 mg/kg (Cavia porcellus [9]): 33%; Dose (Felis catus [11]): 0.75 mg/kg
CN(C)CCC1CN(C)C(=O)c2cc(Cl)cnc2O1 (stereo not drawn),–,0.3,28,–,–,–,survival at 0.3 mg/kg (Cavia porcellus [10]): 33%; survival at 1 mg/kg (Cavia porcellus [9]): 100%
